The list is not random: actives were taken first. Their share in the collection is about 2.9%.
FGF22 binding – FGF22 (human) thermal shift binding; hit rate 1.5% among 340,000; AID 651658; activity (Tm shift, normalised), % at 9.99 µM; Q9HCT0; recombinant FGF22 thermal shift, SYPRO orange fluorescence; percent of sucrose octasulfate shift, DMSO zero;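 active means mean Tm shift, scaled 0 neutral to 100 positive control, at about 1.3% or above, every replicate too, limit read from the data; inconclusive means no clear call, values can overlap the other calls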
Target sequence (Q9HCT0 whole entry, looked up): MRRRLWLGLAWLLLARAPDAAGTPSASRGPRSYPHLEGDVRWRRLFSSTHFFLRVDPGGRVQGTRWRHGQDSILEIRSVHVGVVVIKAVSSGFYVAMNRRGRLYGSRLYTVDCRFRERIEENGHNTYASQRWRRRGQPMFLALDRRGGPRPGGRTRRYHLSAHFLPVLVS
Vif inh – inhibitors of HIV Vif | HEK293T cells, Vif self-association by quenched fluorescence, imaging, 24 h | inhibition, % at 7.49 µM | hit rate 0.35% among 340,000 | AID 602346; in the data active means inhibition above about 50%, passing the limit was not always enough; inconclusive means no clear call, values can overlap the other calls; inactive means below about 31%
PglD DTNB – blocks C. jejuni PglD acetyltransferase activity | purified PglD enzyme, DTNB colorimetric CoA detection | inhibition, % at 12.5 µM | hit rate 0.098% among 360,000; in the data active means inhibition above about 16%, passing the limit was not always enough; inconclusive means no clear call, values can overlap the other calls
PGC1a acetyl inh – PGC1a acetylation modulation, inhibitor mode; U2OS PGC1a acetylation, AlphaScreen anti-acetyl-lysine; with virally co-expressed GCN5 acetyltransferase; inhibition, % at 15.6 µM; hit rate 0.17% among 350,000;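 active means every replicate shows inhibition of at least 40%; inconclusive means mean inhibition at least 40% but some replicate below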
Cneo AK release – causes C. neoformans cell lysis; adenylate kinase release luminescence, 4 h; normalised: neutral wells 0, clomiphene wells 100; lysis activity, % at 15 µM; hit rate 0.2% among 360,000; AID 651654;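 active means mean lysis activity across replicates of at least 80%, whatever share of replicates individually reach that level; inactive means mean lysis activity below 80%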
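read-out = cell lysis signal | test system = log-phase Cryptococcus neoformans yeast cells | input = cells at 5 × 10^6 per mL | medium = fresh YPD growth medium | signal = luminescent adenylate kinase detection reagent | timing = 4 h at 37 °C static, read 1 h later | dosing = single dose | controls = Clomiphene as positive lysis control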
Ecoli rRNA inh – selective bacterial rRNA inhibition in E. coli | E. coli WT GFP vs humanized-ribosome RFP mutants, fluorescence, 24 h; hits give low values; DMSO median 0, no signal -100 | GFP signal change (wild-type ribosome), % (test concentration not listed) | hit rate 1.6% among 350,000 | AID 720706;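 active means significant combined selectivity score with lowered wild-type GFP, culture density cut under 30%, mutant RFP and density less affected; inactive means any of these conditions unmet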
Each line names hits and unclear results; the compound was inactive in the other large screens; ! = repeats disagree.

CCCn1c(=O)c2ccccc2n2c(SCCOc3ccc(C)cc3)nnc12	none (no result: PGC1a acetyl inh)
COc1ccc(-c2cn3cc(C(=O)NN)ccc3n2)cc1	none (no result: PglD DTNB, PGC1a acetyl inh, Cneo AK release)
C[C@@H]1CCCCO[C@H](CN(C)S(=O)(=O)c2ccc(Cl)cc2)[C@H](C)CN([C@H](C)CO)C(=O)c2cc(NC(=O)Cc3ccccc3)ccc2O1	none (no result: Vif inh)
Cn1cccc1/C=C1/SC(=O)N(CC(=O)N2CCCC2)C1=O	FGF22 binding 43.4 (no result: PglD DTNB, PGC1a acetyl inh, Cneo AK release)
C=CCNC(=O)CCc1nnc(C2(c3ccc(Cl)cc3)CCC2)o1	none (no result: PglD DTNB, PGC1a acetyl inh, Cneo AK release)
COc1cccc(C#Cc2cnc3c(c2)C(=O)N([C@H](C)CO)C[C@@H](C)[C@@H](CN(C)C(=O)C2CCOCC2)O3)c1	Cneo AK release 81.3 (no result: Vif inh)
C[C@@H]1CN([C@H](C)CO)C(=O)c2cc(-c3cncnc3)cnc2O[C@@H]1CN(C)C(=O)c1cccc(F)c1	none (no result: FGF22 binding, Vif inh)
CC(C)(C)c1cc(CCC(=O)Nc2ccncc2)cc(C(C)(C)C)c1O	FGF22 binding 18
COc1cccc(-c2ccc3ncnc(NCc4cccs4)c3c2)c1	none
Cc1c(NC(=O)c2cc3ccccc3oc2=O)c(=O)n(-c2ccccc2)n1C	Vif inh 90 (no result: FGF22 binding, PGC1a acetyl inh, Ecoli rRNA inh)
O=C(O)/C=C/C(=O)Nc1ccc2c(c1)C(=O)c1ccccc1C2=O	Ecoli rRNA inh -35 (no result: PglD DTNB, PGC1a acetyl inh, Cneo AK release)
CCOC(=O)c1c2ccc(OCC(=O)NN)cc2n2ccccc12	FGF22 binding 43, Ecoli rRNA inh -24 (no result: PglD DTNB, PGC1a acetyl inh, Cneo AK release)
COc1cccc(NC(=O)N2CCN(S(C)(=O)=O)CC2)c1	none (no result: PglD DTNB, Cneo AK release)
CCOc1ccc(NS(=O)(=O)c2ccc(C(=O)N3CCN(c4ncccn4)CC3)cc2)cc1	Ecoli rRNA inh -23 (no result: PglD DTNB, Cneo AK release)
CCOc1ccc(OCc2cccc(C(=O)O)c2)cc1	Ecoli rRNA inh -24
CCCc1ccc(OCc2ccc(C(=O)N3CCCC3)o2)cc1	none (no result: PGC1a acetyl inh)
CC(=O)C1=C(C)NC(SCC(=O)c2cc(Cl)ccc2Cl)=C(C#N)C1c1ccco1 (configuration not stated)	none (no result: PglD DTNB, PGC1a acetyl inh, Cneo AK release)
COc1ccccc1N1CCN(C(=O)CCc2nnc3ccc(N4CCC(C)CC4)nn23)CC1	Ecoli rRNA inh -23.0
O=C(CC1CC1)N[C@@H]1CC[C@H](CCNS(=O)(=O)c2ccc(Cl)cc2)O[C@H]1CO	PGC1a acetyl inh 64 (no result: Vif inh)
CC(=O)C1CCC2C3CC(O)C4=CC(=O)CCC4(C)C3C(=O)CC12C (configuration not stated)	none (no result: PglD DTNB, Cneo AK release)
O=C(CC1CC1)N[C@@H]1CC[C@@H](CCNS(=O)(=O)c2ccc(Cl)cc2)O[C@@H]1CO	PGC1a acetyl inh 56 (no result: Vif inh)
Cc1ccc(S(=O)(=O)NC2=NCCCCC2)cc1	FGF22 binding 43, PGC1a acetyl inh inconclusive
CCNC(=O)CSc1nc2cc([N+](=O)[O-])ccc2n1-c1cccc(C(F)(F)F)c1	none (no result: FGF22 binding, Ecoli rRNA inh)
Cc1ccccc1OCC(O)Cn1c(Br)nc2c1c(=O)n(C)c(=O)n2C (configuration not stated)	none
O=C(CCl)N1c2ccccc2CCc2ccccc21	none
O=C(C[C@@H]1C[C@H]2c3cc(NC(=O)NC4CCCC4)ccc3O[C@H]2[C@H](CO)O1)NCc1cccc(F)c1	none (no result: Vif inh)
CC(N=C1CC(C)(C)CC(=O)/C1=C(/O)CCCN1C(=O)c2ccccc2C1=O)C(=O)O (configuration not stated)	FGF22 binding 42.9 (no result: PglD DTNB, Cneo AK release)
NC(=O)CSc1nc2cc([N+](=O)[O-])ccc2n1-c1cccc(C(F)(F)F)c1	Ecoli rRNA inh -22.1
Cc1cc(C(=O)COc2ccc(C#N)cc2)c(C)n1CC1CCCO1 (configuration not stated)	FGF22 binding 43
Cc1cc(C)c(C#N)c(SCc2nc3ccccc3c(=O)[nH]2)n1	none (no result: PglD DTNB, Cneo AK release)
CO[C@@H]1CN(C)C(=O)c2ccc(NS(C)(=O)=O)cc2OC[C@@H](C)N(C(=O)C2CCOCC2)C[C@H]1C	PglD DTNB 18 (no result: Vif inh)
CCOC(=O)C(C)Sc1nnc2n1C(C)(C)Cc1ccccc1-2 (configuration not stated)	Ecoli rRNA inh -22 (no result: FGF22 binding)
COc1ccc(NC(=O)Nc2ccc3c(c2)C(=O)N([C@@H](C)CO)C[C@@H](C)[C@H](CN(C)Cc2ccc4c(c2)OCO4)OCCCC[C@@H](C)O3)cc1	none (no result: Vif inh)
Fc1ccc(-c2nnc3ccccn23)cc1	FGF22 binding 43 (no result: PglD DTNB, Cneo AK release)
CC(=C/c1ccc(C(C)C)cc1)/C=N/NC(=O)c1ccncc1	FGF22 binding 43.3 (no result: PglD DTNB, Cneo AK release, Ecoli rRNA inh)
COCCNC(=O)C[C@@H]1CC[C@H]2[C@H](COc3ccc(NC(=O)c4cc(C)on4)cc3C(=O)N2C)O1	none (no result: Vif inh)
Cc1ccccc1S(=O)(=O)N1CC[C@@H]2[C@H](CO)Nc3ccc(-c4cccc(F)c4)cc3[C@@H]21	none (no result: Vif inh)
Cc1ccc(C(C(=O)NCc2ccc(F)cc2)N(Cc2ccco2)C(=O)c2snc(C(N)=O)c2N)o1 (configuration not stated)	Vif inh 58
O=C1CN(S(=O)(=O)c2ccccc2)C[C@H]2[C@@H](c3ccc(C#Cc4ccccc4)cc3)[C@H](CO)N12	none (no result: FGF22 binding, Vif inh, PglD DTNB, Cneo AK release)
CO[C@H]1CN(C)C(=O)c2cc(NC(=O)C3CCOCC3)ccc2OC[C@H](C)N(C(C)=O)C[C@@H]1C	none (no result: Vif inh)
C=CCN(c1ccccc1OC)S(=O)(=O)c1cccc(C(=O)OCC(=O)c2c(N)n(C)c(=O)n(C)c2=O)c1	Ecoli rRNA inh -19 (no result: PGC1a acetyl inh)
C[C@@H]1CN([C@@H](C)CO)C(=O)c2cc(C3=CCCC3)cnc2O[C@H]1CN(C)S(C)(=O)=O	none (no result: Vif inh)
CNC(=O)c1ccsc1NC(=O)c1ccc(Cl)s1	Ecoli rRNA inh -28.4 (no result: Vif inh)
O=C(C[C@H]1CC[C@H](NC(=O)NC2CCCC2)[C@H](CO)O1)NCc1ccc(F)cc1	none (no result: Vif inh)
O=C(COC(=O)c1cccnc1Cl)NCc1cccs1	FGF22 binding 43
CN1C(=O)c2cc(NS(=O)(=O)c3ccc(Cl)cc3)ccc2OC[C@@H]2O[C@@H](CC(=O)N3CCc4ccccc4C3)CC[C@H]21	none (no result: FGF22 binding, Vif inh)
CO[C@H]1CN(C)C(=O)c2cc(NC(=O)C3CCC3)ccc2OC[C@H](C)N(C(=O)NC(C)C)C[C@@H]1C	none (no result: Vif inh)
C[C@H](CO)N1C[C@H](C)[C@H](CN(C)C(=O)Nc2ccccc2)Oc2c(NS(=O)(=O)c3ccccc3)cccc2C1=O	none (no result: Vif inh)
Cc1ccc(S(=O)(=O)N(C)C[C@@H]2OCCCC[C@H](C)Oc3ccc(NC(=O)NC4CCCCC4)cc3C(=O)N([C@H](C)CO)C[C@H]2C)cc1	none (no result: Vif inh)
Cc1ncsc1CCOC(=O)c1ccc(N2CCOCC2)c([N+](=O)[O-])c1	FGF22 binding 43.7 (no result: PglD DTNB, PGC1a acetyl inh, Cneo AK release)

Compound activity deposited in PubChem by Broad Institute.
